ChEMBL document CHEMBL1156235, “A novel class of antihyperlipidemic agents with low density lipoprotein receptor up-regulation via the adaptor protein autosomal recessive hypercholesterolemia” (J Med Chem, 2010)
Converted amounts (≈) assume the structure as drawn. The source made the active and inactive calls. The rule behind the calls is not given here.

Legend:
[1] = target: T1, Sterol O-acyltransferase 1 (Rattus norvegicus, UniProt O70536); test: Inhibition of rat macrophages ACAT
T1 sequence (O70536 whole entry): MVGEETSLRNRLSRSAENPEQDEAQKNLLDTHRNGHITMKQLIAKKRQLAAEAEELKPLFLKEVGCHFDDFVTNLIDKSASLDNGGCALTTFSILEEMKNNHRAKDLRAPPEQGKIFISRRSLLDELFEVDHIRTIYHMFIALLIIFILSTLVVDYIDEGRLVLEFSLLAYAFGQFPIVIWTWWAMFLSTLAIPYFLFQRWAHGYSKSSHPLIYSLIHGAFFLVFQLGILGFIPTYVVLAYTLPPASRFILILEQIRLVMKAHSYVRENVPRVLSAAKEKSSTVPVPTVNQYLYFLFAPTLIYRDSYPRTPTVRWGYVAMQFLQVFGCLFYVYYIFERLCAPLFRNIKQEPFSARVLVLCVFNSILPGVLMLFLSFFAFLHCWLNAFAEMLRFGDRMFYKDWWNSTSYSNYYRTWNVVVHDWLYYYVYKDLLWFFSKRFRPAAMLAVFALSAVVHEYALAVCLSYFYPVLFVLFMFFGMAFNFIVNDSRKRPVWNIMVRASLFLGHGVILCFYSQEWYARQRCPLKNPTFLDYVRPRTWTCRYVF
Method in brief: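 ACAT was taken from rat macrophages, and inhibition was measured once (n = 1).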

HepG2 [2] = test: Upregulation of LDL receptor expression in human HepG2 cells assessed as DiI-LDL uptake after 19 hrs; assay type: functional; settings: HepG2, 19 h
Method in brief: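 HepG2 cells were grown 2-3 days in DMEM/F-12 with 10% FBS, then given compound in medium with 10% delipoprotein serum for 19 h at 37 °C. DiI-labelled human LDL was then added for 5 h, with 30-50-fold unlabelled LDL defining nonspecific uptake. Specific fluorescence per protein is expressed as % of control. EC25 is the concentration giving 25% up-regulation (n = 1).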

Hamster [3] = test: Antihyperlipidemic activity in high-cholesterol diet fed hamster model assessed as reduction of plasma total LDL cholesterol level at 10 mg/kg, po administered qd for 7 days; assay type: functional, Cricetinae; set-up: scale not given: the % may be the effect or the level left
Method in brief: (§1)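 Hamsters fed a rich diet for 1 week were dosed orally by gavage once daily for 1 week. Plasma total cholesterol and LDL-C were then measured. Values are mean ± SEM.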

Hamster [4] = test: Antihyperlipidemic activity in high-cholesterol diet fed hamster model assessed as reduction of plasma total LDL cholesterol level at 30 mg/kg, po administered qd for 7 days; assay type: functional, Cricetinae; set-up: scale not given: the % may be the effect or the level left; method in brief: as §1
Hamster [5] = test: Antihyperlipidemic activity in high-cholesterol diet fed hamster model assessed as reduction of plasma total cholesterol level at 10 mg/kg, po administered qd for 7 days; assay type: functional, Cricetinae; set-up: scale not given: the % may be the effect or the level left; method in brief: as §1
[6] = Cmax in hamster at 10 mg/kg; assay type: ADME, organism-based; set-up: dose 10 mg/kg; settings: cricetinae, in vivo
Method in brief: (§2)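 Male hamsters received a single oral dose of 10 mg/kg as the sodium salt, and serum drug concentration was followed over time. Values are mean ± SEM, n = 3.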

Hamster [7] = test: Antihyperlipidemic activity in high-cholesterol diet fed hamster model assessed as reduction of plasma total cholesterol level at 30 mg/kg, po administered qd for 7 days; assay type: functional, Cricetinae; set-up: scale not given: the % may be the effect or the level left; method in brief: as §1
[8] = Solubility in phosphate buffer at pH 7.4 by HPLC analysis; assay type: physicochemical
Method in brief: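 Solubility in phosphate buffer was measured at room temperature, with the dissolved amount quantified by HPLC.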

HepG2 [9] = test: Upregulation of LDL receptor expression in human HepG2 cells at 1 uM in presence of ARH-specific siRNA; assay type: functional, cell-based
HepG2 [10] = test: Increase of [125I]LDL cholesterol degradation in human HepG2 cells; assay type: functional, cell-based
Hamster [11] = test: Antihyperlipidemic activity in high-cholesterol diet fed po dosed hamster model assessed as reduction of plasma total LDL cholesterol level administered qd for 7 days; assay type: functional, organism-based; settings: Cricetinae; method in brief: as §1
Hamster [12] = test: Antihyperlipidemic activity in high-cholesterol diet fed po dosed hamster model assessed as reduction of plasma total cholesterol level administered qd for 7 days; assay type: functional, organism-based; settings: Cricetinae; method in brief: as §1
[13] = AUC (0 to 360 mins) in hamster at 10 mg/kg; assay type: ADME, organism-based; set-up: time < 6 hr, dose 10 mg/kg; settings: cricetinae, plasma; method in brief: as §2
HepG2 [14] = test: Increase of [125I]LDL cholesterol degradation in human HepG2 cells at 0.1 uM; assay type: functional
Hamster [15] = test: Antihyperlipidemic activity in high-cholesterol diet fed hamster model assessed as reduction of plasma total cholesterol level at 3 mg/kg, po administered qd for 7 days; assay type: functional, Cricetinae; set-up: scale not given: the % may be the effect or the level left; method in brief: as §1
Hamster [16] = test: Antihyperlipidemic activity in high-cholesterol diet fed hamster model assessed as reduction of plasma total LDL cholesterol level at 3 mg/kg, po administered qd for 7 days; assay type: functional, Cricetinae; set-up: scale not given: the % may be the effect or the level left; method in brief: as §1
HepG2 [17] = test: Increase of [125I]LDL cholesterol degradation in human HepG2 cells at 1 uM; assay type: functional
HepG2 [18] = test: Increase of [125I]LDL cholesterol degradation in human HepG2 cells at 0.01 uM; assay type: functional
Hamster [19] = test: Antihyperlipidemic activity in high-cholesterol diet fed hamster model assessed as reduction of plasma total LDL cholesterol level at 1 mg/kg, po administered qd for 7 days; assay type: functional, Cricetinae; set-up: scale not given: the % may be the effect or the level left; method in brief: as §1
Hamster [20] = test: Antihyperlipidemic activity in high-cholesterol diet fed hamster model assessed as reduction of plasma total cholesterol level at 1 mg/kg, po administered qd for 7 days; assay type: functional, Cricetinae; set-up: scale not given: the % may be the effect or the level left; method in brief: as §1

| SMILES | IC50 [1] [µM] | EC25 (HepG2 [2]) [µM] | solubility [8] [µg/mL] | also measured |
| --- | --- | --- | --- | --- |
| COc1cccc(C2(C(=O)Nc3c(C(C)C)cccc3C(C)C)CCN(c3ccccc3OC)CC2)c1 | > 1 | > 10 | – | – |
| COc1cccc(C2(C(=O)NS(=O)(=O)Oc3c(C(C)C)cccc3C(C)C)CCN(C)CC2)c1 | > 1 | > 10 | – | – |
| COc1cccc(C2(C(=O)NS(=O)(=O)Oc3c(C(C)C)cccc3C(C)C)CCN(c3ccccc3OC)CC2)c1 [listing 1 of 2 here] | 0.33 | 0.37 | – | Activity (Hamster [3]): -18%; Activity (Hamster [4]): -25%; Activity (Hamster [5]): -10%; Cmax [6]: 13 ng/mL; Activity (Hamster [7]): -17% |
| CC(C)c1cccc(C(C)C)c1OS(=O)(=O)NC(=O)C1(c2cccc(OCCO)c2)CCN(c2ncccn2)CC1 | – | 1.5 | > 200 | – |
| COc1cccc(C2(C(=O)NS(=O)(=O)Oc3c(C(C)C)cccc3C(C)C)CCN(c3ncccn3)CC2)c1 [listing 1 of 2 here] | – | – | – | Activity (HepG2 [9]): inactive; Activity (HepG2 [10]): Dose-dependent effect; Activity (Hamster [11]): Dose-dependent effect; Activity (Hamster [12]): Dose-dependent effect |
| CCCOc1cccc(C2(C(=O)NS(=O)(=O)Oc3c(C(C)C)cccc3C(C)C)CCN(c3ncccn3)CC2)c1 | – | > 10 | < 0.3 | – |
| COc1cccc(C2(C(=O)[N-]S(=O)(=O)Oc3c(C(C)C)cccc3C(C)C)CCN(c3ncccn3)CC2)c1.[Na+] | – | – | 230 | Cmax [6]: 290 ng/mL; AUC(0-t) at 6 h [13]: 1090 ng·h/mL |
| COc1cccc(C2(C(=O)NS(=O)(=O)Oc3c(C(C)C)cccc3C(C)C)CCN(c3nccc(C)n3)CC2)c1 | > 1 | 0.5 | 200 (≈ 353 µM) | – |
| COc1cccc(C2(C(=O)NS(=O)(=O)Oc3c(C(C)C)cccc3C(C)C)CCN(c3ncccc3OC)CC2)c1 | > 1 | > 10 | – | – |
| CC(C)c1c(C(=O)Nc2ccccc2)c(-c2ccccc2)c(-c2ccc(F)cc2)n1CC[C@@H](O)C[C@@H](O)CC(=O)O | – | – | – | Activity (HepG2 [9]): Active |
| COc1cccc(C2(C(=O)NS(=O)(=O)Oc3c(C(C)C)cccc3C(C)C)CCNCC2)c1 | > 1 | > 10 | – | – |
| COc1cccc(C2(C(=O)NS(=O)(=O)Oc3ccccc3C3CCCC3)CCN(c3ccccc3OC)CC2)c1 | > 1 | 0.69 | – | – |
| CCCc1cnc(N2CCC(C(=O)NS(=O)(=O)Oc3c(C(C)C)cccc3C(C)C)(c3cccc(OC)c3)CC2)nc1 | > 1 | > 10 | – | – |
| COc1cccc(C2(C(=O)NS(=O)(=O)Oc3c(C(C)C)cccc3C(C)C)CCN(c3ncc(Br)cn3)CC2)c1 | > 1 | 0.61 | < 0.1 | – |
| COc1cccc(C2(C(=O)NS(=O)(=O)Oc3c(C(C)C)cccc3C(C)C)CCN(c3ccccc3)CC2)c1 | > 1 | 1.52 | 180 (≈ 327 µM) | – |
| COc1cccc(C2(C(=O)N(C)S(=O)(=O)Oc3c(C(C)C)cccc3C(C)C)CCN(c3ncccn3)CC2)c1 | > 1 | > 10 | < 0.3 | – |
| COc1cccc(C2(C(=O)NS(=O)(=O)Oc3c(C(C)C)cccc3C(C)C)CCN(c3ccccc3OC)CC2)c1.Cl | – | – | – | Cmax [6]: 300 ng/mL; AUC(0-t) at 6 h [13]: 690 ng·h/mL |

| SMILES | IC50 [1] [µM] | EC25 (HepG2 [2]) [µM] | solubility [8] [µg/mL] | also measured |
| --- | --- | --- | --- | --- |
| COc1cccc(C2(C(=O)NS(=O)(=O)Oc3ccccc3C)CCN(c3ccccc3OC)CC2)c1 | > 1 | 3.88 | – | – |
| COc1cccc(C2(C(=O)NS(=O)(=O)Oc3c(C(C)C)cccc3C(C)C)CCN(c3ccccc3OC)CC2)c1 [listing 2 of 2 here] | – | – | – | Activity (Hamster [11]): Dose-dependent effect; Activity (Hamster [12]): Dose-dependent effect |
| COc1cccc(C2(C(=O)NS(=O)(=O)Oc3c(C(C)C)cccc3C(C)C)CCN(C(=O)c3ccccc3)CC2)c1 | > 1 | > 10 | – | – |
| COc1cccc(C2(C(=O)NS(=O)(=O)Oc3c(C(C)C)cccc3C(C)C)CCN(C(C)=O)CC2)c1 | > 1 | > 10 | – | – |
| COc1cccc(C2(C(=O)NS(=O)(=O)Nc3c(C(C)C)cccc3C(C)C)CCN(c3ccccc3OC)CC2)c1 | > 1 | > 10 | – | – |
| COc1cccc(C2(C(=O)NS(=O)(=O)Oc3c(C)cccc3C)CCN(c3ccccc3OC)CC2)c1 | 0.41 | > 10 | – | – |
| CCOc1cccc(C2(C(=O)NS(=O)(=O)Oc3c(C(C)C)cccc3C(C)C)CCN(c3ncccn3)CC2)c1 | – | 3.1 | 69 (≈ 122 µM) | – |
| COc1cccc(C2(C(=O)[N-]S(=O)(=O)Oc3c(C(C)C)cccc3C(C)C)CCN(c3ccccc3OC)CC2)c1.[Na+] | – | – | – | Cmax [6]: 420 ng/mL; AUC(0-t) at 6 h [13]: 1160 ng·h/mL |
| COc1cccc(C2(C(=O)NS(=O)(=O)Oc3c(C(C)C)cccc3C(C)C)CCN(c3nc4ccccc4s3)CC2)c1 | > 1 | 0.26 | 3 (≈ 4.94 µM) | – |
| CC(C)c1cccc(C(C)C)c1OS(=O)(=O)NC(=O)C1(c2cccc(O)c2)CCN(c2ncccn2)CC1 | – | > 10 | 200 (≈ 371 µM) | – |
| CCCc1ccccc1OS(=O)(=O)NC(=O)C1(c2cccc(OC)c2)CCN(c2ccccc2OC)CC1 | > 1 | 4.07 | – | – |
| COc1cccc(C2(C(=O)NS(=O)(=O)Oc3c(C(C)C)cccc3C(C)C)CCN(c3nccc(C(F)(F)F)n3)CC2)c1 | > 1 | > 10 | – | – |
| COc1cccc(C2(C(=O)NS(=O)(=O)Oc3c(C(C)C)cccc3C(C)C)CCN(c3ncccn3)CC2)c1 [listing 2 of 2 here] | > 1 | 0.047 | – | Activity (HepG2 [14]): 136%; Activity (Hamster [15]): -12%; Activity (Hamster [16]): -27%; Activity (Hamster [3]): -38%; Activity (HepG2 [17]): 140%; Activity (HepG2 [18]): 119%; Activity (Hamster [5]): -17%; Activity (Hamster [19]): -24%; Activity (Hamster [20]): -8% |
| CCCCn1c(=O)c(NC(=O)Nc2c(C(C)C)cc(N)cc2C(C)C)c(-c2cccc(OCCCO)c2)c2cccnc21.Cl.O | 0.031 | 0.49 | – | Activity (Hamster [3]): -31%; Activity (Hamster [5]): -29% |
| CC(C)c1cccc(C(C)C)c1OS(=O)(=O)NC(=O)C1(c2cccc(OCCCO)c2)CCN(c2ncccn2)CC1 | – | > 10 | > 200 | – |
| COc1cccc(C2(C(=O)NS(=O)(=O)Oc3ccccc3)CCN(c3ccccc3OC)CC2)c1 | > 1 | > 10 | – | – |
